Here are results for twelve compounds from ChEMBL document CHEMBL1153007, “Mono and bis-6-arylbenzimidazo[1,2-c]quinazolines: a new class of antimicrobial agents” (2009).

The structures appear in SMILES notation. In brackets after ≈: the same amount, converted by molar mass.

As a reminder, the MIC is the lowest concentration found to suppress growth. Higher therefore signals a need for much substance.

In assay [1] the test system is Candida albicans. Put plainly: Antifungal activity against Candida albicans at 1000 ug/ml after 72 hrs by agar diffusion method. Particulars: read-out: IZ. The format is functional. The method, boiled down:
(§1)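 Strains grown and maintained on Sabouraud glucose agar. Test solution at 1000 µg/ml placed in bores cut in the agar. Plates incubated at 26 °C for 72 h, then the zone of inhibition around each bore was measured. Ketoconazole plates as standard; one-way ANOVA at p ≤ 0.05.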
On the technique in general: In agar diffusion tests the substance spreads into inoculated agar from a disc or well.

Assay [2] has as its system Staphylococcus aureus. Kind of assay: Antibacterial activity against Staphylococcus aureus at 1000 ug/ml after 24 hrs by agar diffusion method. The format is functional. Conditions: read-out: IZ. The method, boiled down: (§2)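 Cup-plate agar diffusion on nutrient agar. Cultures grown overnight in NA broth at 37 °C and swabbed onto plates. Test solution at 1000 μg/ml added to 6 mm bores. Plates incubated at 37 °C for 24 h; zone of inhibition measured. Ampicillin plate as standard; one-way ANOVA at p ≤ 0.05.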

The subject of assay [3] is Aspergillus niger. Kind of assay: Antifungal activity against Aspergillus niger at 1000 ug/ml after 72 hrs by agar diffusion method. In kind it is functional. Particulars: read-out: IZ. The procedure, abridged: as §1
For assay [4], the system named is Escherichia coli. Kind of assay: Antibacterial activity against Escherichia coli at 1000 ug/ml after 24 hrs by agar diffusion method. Conditions: read-out: IZ. The format is functional. The procedure, abridged: as §2
The subject of assay [5] is Salmonella enterica subsp. enterica. Kind of assay: Antibacterial activity against Salmonella Typhimurium at 1000 ug/ml after 24 hrs by agar diffusion method. In kind it is functional, Salmonella enterica subsp. enterica serovar Typhimurium. Conditions: read-out: IZ. The method, boiled down:
as §2

The subject of assay [6] is Bacillus subtilis. Put plainly: Antibacterial activity against Bacillus subtilis at 1000 ug/ml after 24 hrs by agar diffusion method. In kind it is functional. Particulars: read-out: IZ. The procedure, abridged: as §2
In assay [7] the test system is Klebsiella pneumoniae. Put plainly: Antibacterial activity against Klebsiella pneumoniae at 1000 ug/ml after 24 hrs by agar diffusion method. In kind it is functional. Particulars: read-out: IZ. The procedure, abridged: as §2
Assay [8] has as its system Streptococcus pyogenes. Put plainly: Antibacterial activity against Streptococcus pyogenes at 1000 ug/ml after 24 hrs by agar diffusion method. In kind it is functional. Particulars: read-out: IZ. The procedure, abridged:
as §2

The test system of assay [9] is Trichoderma viride. Kind of assay: Antifungal activity against Trichoderma viride at 1000 ug/ml after 72 hrs by agar diffusion method. The format is functional. Conditions: read-out: IZ. The procedure, abridged:
as §1

Assay [10] relates to Aspergillus niger. Kind of assay: Antifungal activity against Aspergillus niger after 24 hrs by liquid dilution method.
Assay [11] relates to Candida albicans. Kind of assay: Antifungal activity against Candida albicans after 72 hrs by liquid dilution method. The format is functional. The method, boiled down: (§3)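 Liquid dilution in tubes: 1 ml compound solution (stocks 2.5–50 µg/ml, prepared in appropriate solvent) plus 0.2 ml fungal inoculum and 3.8 ml sterile water; checked for turbidity. MIC taken as lowest concentration with no visible growth. Ketoconazole as reference.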

The subject of assay [12] is Escherichia coli. Kind of assay: Antibacterial activity against Escherichia coli after 24 hrs by liquid dilution method. The format is functional. The procedure, abridged: (§4)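 Liquid dilution in tubes: 1 ml compound solution (stocks 2.5, 5, 10, 15, 20, 25, 30, 35, 40, 45, 50 µg/ml, prepared in appropriate solvent) plus 0.2 ml bacterial inoculum and 3.8 ml sterile water; incubated 24 h, checked for turbidity. MIC taken as lowest concentration with no growth. Ampicillin as reference.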

Assay [13] relates to Trichoderma viride. Kind of assay: Antifungal activity against Trichoderma viride after 24 hrs by liquid dilution method.
For assay [14], the system named is Klebsiella pneumoniae. Put plainly: Antibacterial activity against Klebsiella pneumoniae after 24 hrs by liquid dilution method. In kind it is functional. The method, boiled down: as §4
For assay [15], the system named is Staphylococcus aureus. Kind of assay: Antibacterial activity against Staphylococcus aureus after 24 hrs by liquid dilution method. In kind it is functional. The method, boiled down:
as §4

For assay [16], the system named is Bacillus subtilis. Put plainly: Antibacterial activity against Bacillus subtilis after 24 hrs by liquid dilution method. The format is functional. The method, boiled down:
as §4

The test system of assay [17] is Salmonella enterica subsp. enterica. Kind of assay: Antibacterial activity against Salmonella Typhimurium after 24 hrs by liquid dilution method. The format is functional, Salmonella enterica subsp. enterica serovar Typhimurium. The procedure, abridged:
as §4

The test system of assay [18] is Streptococcus pyogenes. Put plainly: Antibacterial activity against Streptococcus pyogenes after 24 hrs by liquid dilution method. The format is functional. The method, boiled down:
as §4

Assay [19] relates to Aspergillus niger. Put plainly: Antifungal activity against Aspergillus niger after 72 hrs by liquid dilution method. The format is functional. The method, boiled down:
as §3

Assay [20] has as its system Trichoderma viride. Put plainly: Antifungal activity against Trichoderma viride after 72 hrs by liquid dilution method. The format is functional. The procedure, abridged: as §3

As to `c1cc(-c2nc3ccccc3c3nc4ccccc4n23)cc(-c2nc3ccccc3c3nc4ccccc4n23)c1`, the zone of inhibition at 1000 µg/mL is 15 mm in assay [1]; 21 mm in [2]; 18 mm in assay [3]; 19 mm in [4]; 15 mm in assay [5]; 18 mm in assay [6]. In addition, the zone of inhibition at 1000 µg/mL in [7] came out at 18 mm; in [8], 15 mm; in [9], 12 mm.
Take `c1ccc2c(c1)nc(-c1ccc(-c3nc4ccccc4c4nc5ccccc5n34)s1)n1c3ccccc3nc21`: the zone of inhibition at 1000 µg/mL in assay [1] was 51 mm; in [2] it was 55 mm; in assay [3] it was 55 mm; in [4], 51 mm; in assay [5], 46 mm; in assay [6], 50 mm. The zone of inhibition at 1000 µg/mL in assay [7] was 50 mm; in [8], 52 mm; in [9], 48 mm. Further, the MIC in [10] was determined as 2.5 µg/mL (≈ 4.82 µM); in [11], 2.5 µg/mL (≈ 4.82 µM); in [12] it was 2.5 µg/mL (≈ 4.82 µM); in assay [13] it was 5 µg/mL (≈ 9.64 µM); in [14], 5 µg/mL (≈ 9.64 µM); in [15] it was 2.5 µg/mL (≈ 4.82 µM). Moreover, the MIC amounted to 10 µg/mL (≈ 19.3 µM) in [16], 5 µg/mL (≈ 9.64 µM) in [17] and 5 µg/mL (≈ 9.64 µM) in [18].
As for `CC1(C)S[C@@H]2[C@H](NC(=O)[C@H](N)c3ccccc3)C(=O)N2[C@H]1C(=O)O` [AMPICILLIN], the zone of inhibition at 1000 µg/mL in [2] was 48 mm; in [4], 40 mm; in assay [5], 45 mm; in [6], 39 mm; in assay [7] it was 45 mm; in assay [8] it was 35 mm. The MIC in assay [12] was found to be 15 µg/mL (≈ 42.9 µM); in assay [14], 10 µg/mL (≈ 28.6 µM); in [15], 10 µg/mL (≈ 28.6 µM); in assay [16] it was 20 µg/mL (≈ 57.2 µM); in assay [17] it was 10 µg/mL (≈ 28.6 µM); in assay [18], 25 µg/mL (≈ 71.5 µM).
For `CC(=O)N1CCN(c2ccc(OCC3COC(Cn4ccnc4)(c4ccc(Cl)cc4Cl)O3)cc2)CC1` (centres undefined) [KETOCONAZOLE], the zone of inhibition at 1000 µg/mL in assay [1] was determined as 40 mm; in assay [3] it was 45 mm; in [9], 41 mm. The MIC amounted to 15 µg/mL (≈ 28.2 µM) in [19], 25 µg/mL (≈ 47 µM) in assay [11] and 20 µg/mL (≈ 37.6 µM) in assay [13].
On to `c1ccc2c(c1)nc(-c1ccc(-c3nc4ccccc4c4nc5ccccc5n34)cc1)n1c3ccccc3nc21`, for which the zone of inhibition at 1000 µg/mL was determined as 16 mm in assay [1]; 25 mm in assay [2]; 21 mm in [3]; 21 mm in [4]; 14 mm in assay [5]; 19 mm in assay [6]. The zone of inhibition at 1000 µg/mL in assay [7] stood at 18 mm; in [8], 18 mm; in [9], 13 mm.
As to `c1csc(-c2nc3ccccc3c3nc4ccccc4n23)c1`, the zone of inhibition at 1000 µg/mL in assay [1] came to 48 mm; in assay [2], 51 mm; in [3], 51 mm; in [4] it was 50 mm; in assay [5] it was 40 mm; in assay [6], 45 mm. Also, the zone of inhibition at 1000 µg/mL in [7] amounted to 36 mm; in assay [8] it was 50 mm; in assay [9], 46 mm. The minimum inhibitory concentration (MIC) in assay [10] stood at 5 µg/mL (≈ 16.6 µM); in [11] it was 15 µg/mL (≈ 49.8 µM); in assay [12], 10 µg/mL (≈ 33.2 µM); in assay [20], 10 µg/mL (≈ 33.2 µM); in assay [14], 15 µg/mL (≈ 49.8 µM); in assay [15], 5 µg/mL (≈ 16.6 µM). Also, the MIC in [16] amounted to 15 µg/mL (≈ 49.8 µM); in [17], 15 µg/mL (≈ 49.8 µM); in assay [18] it was 10 µg/mL (≈ 33.2 µM).
As to `c1c[nH]c(-c2nc3ccccc3c3nc4ccccc4n23)c1`, the zone of inhibition at 1000 µg/mL came out at 9 mm in [1]; 22 mm in assay [2]; 11 mm in [3]; 18 mm in assay [4]; 14 mm in assay [5]; 18 mm in assay [6]. Further, the zone of inhibition at 1000 µg/mL came to 12 mm in [7], 13 mm in assay [8] and 9 mm in assay [9].
As for `c1ccc(-c2nc3ccccc3c3nc4ccccc4n23)c(-c2nc3ccccc3c3nc4ccccc4n23)c1`, the zone of inhibition at 1000 µg/mL in [1] amounted to 13 mm; in assay [2], 18 mm; in [3], 16 mm; in assay [4], 20 mm; in [5] it was 12 mm; in assay [6], 14 mm. Moreover, the zone of inhibition at 1000 µg/mL was 15 mm in assay [7], 15 mm in assay [8] and 13 mm in [9].
As for `c1cc(-c2nc3ccccc3c3nc4ccccc4n23)nc(-c2nc3ccccc3c3nc4ccccc4n23)c1`, the zone of inhibition at 1000 µg/mL stood at 50 mm in [1]; 52 mm in [2]; 50 mm in assay [3]; 50 mm in [4]; 46 mm in assay [5]; 45 mm in assay [6]. The figures for the zone of inhibition at 1000 µg/mL in assay [7], in [8] and in [9] were 49 mm, 50 mm and 45 mm, respectively. Also, the MIC in assay [10] worked out at 2.5 µg/mL (≈ 4.87 µM); in [11] it was 5 µg/mL (≈ 9.74 µM); in assay [12], 5 µg/mL (≈ 9.74 µM); in [13], 10 µg/mL (≈ 19.5 µM); in assay [14] it was 5 µg/mL (≈ 9.74 µM); in assay [15], 2.5 µg/mL (≈ 4.87 µM). The MIC in assay [16] turned out to be 15 µg/mL (≈ 29.2 µM); in [17] it was 5 µg/mL (≈ 9.74 µM); in assay [18], 10 µg/mL (≈ 19.5 µM).
Turning to `c1coc(-c2nc3ccccc3c3nc4ccccc4n23)c1`, the zone of inhibition at 1000 µg/mL in assay [1] stood at 11 mm; in [2], 25 mm; in assay [3], 13 mm; in assay [4], 20 mm; in assay [5] it was 15 mm; in assay [6], 21 mm. The zone of inhibition at 1000 µg/mL in assay [7] was determined as 12 mm; in assay [8], 18 mm; in [9], 6 mm.
With `c1ccc(-c2nc3ccccc3c3nc4ccccc4n23)cc1`, the zone of inhibition at 1000 µg/mL in assay [1] was found to be 10 mm; in [2], 18 mm; in [3] it was 10 mm; in assay [4], 18 mm; in assay [5], 12 mm; in assay [6], 14 mm. In addition, the results for the zone of inhibition at 1000 µg/mL in [7], in [8] and in assay [9] were 16 mm, 13 mm and 9 mm, respectively.
For the compound `c1ccc(-c2nc3ccccc3c3nc4ccccc4n23)nc1`, the zone of inhibition at 1000 µg/mL in [1] was found to be 48 mm; in assay [2] it was 50 mm; in [3] it was 49 mm; in assay [4] it was 51 mm; in [5], 38 mm; in assay [6] it was 42 mm. The zone of inhibition at 1000 µg/mL in assay [7] was determined as 35 mm; in [8] it was 49 mm; in assay [9], 45 mm. Also, the MIC was found to be 10 µg/mL (≈ 33.7 µM) in assay [10]; 15 µg/mL (≈ 50.6 µM) in assay [11]; 15 µg/mL (≈ 50.6 µM) in assay [12]; 15 µg/mL (≈ 50.6 µM) in assay [20]; 20 µg/mL (≈ 67.5 µM) in [14]; 10 µg/mL (≈ 33.7 µM) in [15]. For the same compound, the MIC in [16] turned out to be 20 µg/mL (≈ 67.5 µM); in assay [17], 20 µg/mL (≈ 67.5 µM); in [18] it was 15 µg/mL (≈ 50.6 µM).
